Assay [1] concerns Rattus norvegicus. Description: In vivo accumulation of 5-HTP in limbic of rat brain for following at 32 umol/kg reserpine pretreatment. It is filed as functional. The essentials:
(§1)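 Male Sprague–Dawley rats pretreated with reserpine (8 μmol/kg, 4 h before), then given drug sc as hydrochloride in saline 30 min before NSD 1015 decarboxylase inhibition; killed 30 min later. Striatal and limbic 5-HTP or DOPA determined by ion-pair reversed-phase HPLC with electrochemical detection, ng/g; means ± SEM, n = 3–7; Dunnett's test vs reserpinised controls.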

In assay [2] the test system is Rattus norvegicus. Briefly: In vivo accumulation 5-HTP in striatum of rat brain at 10 umol/Kg. The assay is classed as functional. The essentials: (§2)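 Nonreserpinised male Sprague–Dawley rats (180–220 g) given drug as hydrochloride sc in saline, 30 min before aromatic L-amino acid decarboxylase inhibitor NSD 1015; killed 30 min after NSD 1015. Striatum and limbic system (rhinal fissure landmark) dissected. 5-HTP or DOPA measured by ion-pair reversed-phase HPLC with electrochemical detection, ng/g; means ± SEM, n = 3–7 per dose group, Dunnett's test vs control.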

The target of assay [3] is T1, 5-hydroxytryptamine receptor 1A (Rattus norvegicus, UniProt P19327).
T1 sequence (P19327 whole entry): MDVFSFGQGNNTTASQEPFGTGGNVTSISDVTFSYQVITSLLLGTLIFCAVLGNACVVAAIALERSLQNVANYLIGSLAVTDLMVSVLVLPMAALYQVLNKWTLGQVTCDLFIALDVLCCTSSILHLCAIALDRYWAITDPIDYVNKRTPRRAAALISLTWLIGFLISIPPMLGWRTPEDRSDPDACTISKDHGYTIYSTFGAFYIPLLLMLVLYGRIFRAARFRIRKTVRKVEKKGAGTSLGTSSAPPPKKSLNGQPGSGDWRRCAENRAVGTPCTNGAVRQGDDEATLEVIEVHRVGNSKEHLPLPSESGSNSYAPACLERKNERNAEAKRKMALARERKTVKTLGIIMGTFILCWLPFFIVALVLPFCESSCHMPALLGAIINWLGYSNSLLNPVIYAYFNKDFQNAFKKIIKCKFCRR
Briefly: Affinity for 5-hydroxytryptamine 1A receptor site. The method, boiled down:
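Rat (male Sprague–Dawley) cortex plus hippocampus homogenised in 50 mM Tris-HCl with 4.0 mM CaCl2 and 5.7 mM ascorbate, pH 7.5, washed, pooled (≥6 rats), pargyline 10 μM pretreated. Incubated at 37 °C for 10 min with 2 nM [3H]-8-OH-DPAT and 1–300 nM competitor. Filtered, scintillation counted; 10 μM 5-HT defines nonspecific binding. Ki from nonlinear least-squares using Kd 1.4 nM.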

The subject of assay [4] is Rattus norvegicus. Description: In vivo accumulation 5-HTP in striatum of rat brain striatum at 32 umol/kg reserpine pretreatment. The assay is classed as functional. The essentials:
as §1

For assay [5], the system named is Rattus norvegicus. Briefly: In vivo accumulation 5-HTP in striatum of rat brain at 3.2 umol/Kg. The assay is classed as functional. The method, boiled down:
as §2

Assay [6] has as its system Rattus norvegicus. Briefly: In vivo accumulations of dopamine in limbic of rat brain at 10 umol/Kg. The assay is classed as functional. The essentials:
as §2

Assay [7] has as its system Rattus norvegicus. Description: In vivo accumulation of 5-HTP in limbic of rat brain at 3.2 umol/Kg. It is filed as functional. The method, boiled down: as §2
For assay [8], the system named is Rattus norvegicus. Description: In vivo accumulation of dopamine in striatum of rat brain at 3.2 umol/Kg. It is filed as functional. The essentials:
as §2

For assay [9], the system named is Rattus norvegicus. Description: In vivo accumulation of 5-HTP in limbic of rat brain for following at 10 umol/Kg. The assay is classed as functional. The essentials: as §2
The test system of assay [10] is Rattus norvegicus. Description: In vivo accumulation of dopamine in striatum of rat brain at 32 umol/kg with reserpine pretreatment. It is filed as functional. The essentials: as §1
The subject of assay [11] is Rattus norvegicus. Description: In vivo accumulations of dopamine in limbic of rat brain for at 3.2 umol/Kg. It is filed as functional. The method, boiled down: as §2
For assay [12], the system named is Rattus norvegicus. Briefly: In vivo accumulation of dopamine in striatum of rat brain at 10 umol/Kg. The assay is classed as functional. The method, boiled down: as §2
The test system of assay [13] is Rattus norvegicus. Briefly: In vivo accumulations of dopamine in limbic of rat brain at 32 umol/Kg. The assay is classed as functional. The essentials:
as §2

Assay [14] concerns Rattus norvegicus. Briefly: In vivo accumulation of 5-HTP in limbic of rat brain for following at 32 umol/Kg. It is filed as functional. The method, boiled down: as §2
The test system of assay [15] is Rattus norvegicus. Description: In vivo accumulation of dopamine in striatum of rat brain at 32 umol/Kg. It is filed as functional. The essentials: as §2
Assay [16] deals with Rattus norvegicus. Description: In vivo accumulation 5-HTP in striatum of rat brain striatum at 32 umol/Kg. The assay is classed as functional. The essentials:
as §2

SMILES strings stand for the structures. Where only a bound is given, the exact number is not on record here.

This note sets out measurements from ChEMBL document CHEMBL1124353, “(R)- and (S)-5,6,7,8-tetrahydro-1-hydroxy-N,N-dipropyl-9H-benzocyclohepten- 8-ylamine. Stereoselective interactions with 5-HT1A receptors in the brain” (J Med Chem, 1989).

For orientation: Ki means a measure of affinity in units of concentration, obtained from inhibition or displacement. A lower Ki goes with a stronger hold on the target. For `CCCN(CCC)[C@H]1CCCc2cccc(O)c2C1`, the Dose in [1] amounted to 154 µM/kg; in assay [2] it was 98 µM/kg; in assay [4], 74 µM/kg; in assay [5] it was 110 µM/kg; in assay [6], 381 µM/kg; in assay [7], 194 µM/kg. Besides, the Dose in [8] was found to be 1003 µM/kg; in assay [9] it was 170 µM/kg; in assay [10], 1934 µM/kg; in assay [11] it was 331 µM/kg; in assay [12], 830 µM/kg. In addition, the inhibitory constant (Ki) in assay [3] was more than 300 nM.
`CCCN(CCC)[C@@H]1CCCc2cccc(O)c2C1`: the Dose came out at 437 µM/kg in [13]; 76 µM/kg in [14]; 60 µM/kg in assay [2]; 314 µM/kg in assay [6]; 132 µM/kg in assay [7]; 1068 µM/kg in assay [8]. Besides, the Dose in [15] stood at 1035 µM/kg; in assay [9] it was 122 µM/kg; in assay [16], 54 µM/kg; in assay [11], 408 µM/kg; in [12], 919 µM/kg. Moreover, the Ki in [3] turned out to be 29.7 nM.
